HDAC3 inhib = human HDAC3 inhibition; recombinant HDAC3, fluorogenic peptide/trypsin coupled, fluorescence; inhibition, % at 8.3 µM; 0.15% of 320,000 active; in the data active = inhibition above about 26%, passing the limit was not always enough; inconclusive = no clear call, values can overlap the other calls
AHR act = activates the human aryl hydrocarbon receptor. AHR-responsive luciferase reporter cells, luminescence. P35869. 2.5% of 320,000 active. activation, % at 5 µM; in the data active = activation above about 47%;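 note: 0% = vehicle wells and 100% = reference agonist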
CTSL1 counter = cathepsin L1 inhibition, PFM18AAP counter-screen | recombinant F. hepatica cathepsin L1, Z-Leu-Arg-MCA fluorescence | AID 1906 | inhibition, % at 5.96 µM | 0.49% of 300,000 active;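 active = inhibition above the mean of all tested compounds plus 3 SD, set per screening campaign, cut at about 17% in these data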;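 note: 0% = plate median of test compound wells and 100% = 1 µM Z-Phe-Ala-diazomethylketone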
SENP1 FRET inh = inhibitors of human SENP1 SUMO protease catalytic domain; 0.21% of 360,000 active; inhibition, % at 10 µM; recombinant SENP1 catalytic domain, CyPet-SUMO1-YPet FRET cleavage; Q9P0U3; AID 624204;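 active = inhibition at least 30% at 10 µM, raw YFP signal under a set limit, fluorescence ratio 0.5 to 1.5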;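 note: 0% = enzyme with DMSO and 100% = no enzyme wells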
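Test system: hSENP1 catalytic domain, recombinant; Amount: 20 pM final SENP1 enzyme; Medium: Tris pH 8 buffer plus EDTA, NaCl, BME, BSA, NP40, catalase; Schedule: 50 min enzyme reaction, room temperature, light-protected; Technique: FRET fluorescence in CFP and YFP emission channels; Controls: no-enzyme wells low, DMSO-plus-enzyme wells high control.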
M18AAP inhibitor = PfM18AAP enzyme inhibition | recombinant PfM18AAP, H-Glu-NHMec fluorogenic cleavage | inhibition, % at 7.35 µM | 1.2% of 290,000 active | AID 1822;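 active = inhibition above the campaign mean inhibition over all tested compounds plus 3 SD, cut at about 28% in these data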;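 note: 0% = plate median of test compound wells and 100% = 2 mM ZnCl2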
FXN GAA850 act = activators of GAA850 frataxin (FXN) promoter; activation, % at 6 µM; HEK293 lucGAA850 FXN promoter luciferase reporter, 24 h; percent of 10 µM SAHA response; 0.56% of 360,000 active;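 active = activation above the average of all compounds screened plus 3 SD, cutoff fixed separately per campaign, cut at about 7.5% in these data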;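 note: 0% = DMSO wells and 100% = 10 µM SAHA wells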
AHR act confirm = confirmation of human aryl hydrocarbon receptor activators. shares compounds with AHR act. human cells, AHR-responsive luciferase reporter, luminescence. activation, % at 9 µM. 87% of 2,300 active. AID 2845; in the data active = activation above about 49%;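 note: HepG2 hepatoma cells carrying a DRE-driven firefly luciferase reporter; 0% = vehicle wells and 100% = reference agonist wells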
PXR counter = activates human PXR in AHR activator counter-screen | shares compounds with AHR act | cell-based PXR reporter, luciferase luminescence | activation, % at 11.6 µM | 88% of 2,300 active | AID 434939; in the data active = activation above about 11%;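 note: human hepatoma DPX-2 cells expressing full-length human PXR; 0% = DMSO and 100% = reference agonist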
Target sequence (O75469 whole entry, looked up): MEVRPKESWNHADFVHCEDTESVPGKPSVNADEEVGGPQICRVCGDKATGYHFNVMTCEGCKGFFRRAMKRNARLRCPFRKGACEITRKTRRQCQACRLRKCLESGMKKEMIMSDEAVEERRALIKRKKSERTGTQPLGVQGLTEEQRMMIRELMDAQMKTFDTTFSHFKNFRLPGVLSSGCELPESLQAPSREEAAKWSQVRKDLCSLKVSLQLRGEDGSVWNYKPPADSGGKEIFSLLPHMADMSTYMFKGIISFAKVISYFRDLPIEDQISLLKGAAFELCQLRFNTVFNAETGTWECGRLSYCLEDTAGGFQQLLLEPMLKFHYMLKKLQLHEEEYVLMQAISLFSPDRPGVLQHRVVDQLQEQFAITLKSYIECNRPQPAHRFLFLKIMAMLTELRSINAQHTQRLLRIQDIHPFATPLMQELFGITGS
* marks the source's active call; other numbers are inactive results; ? = inconclusive; nt = no result given. Hits are enriched below; roughly 4.2% of the tested compounds scored in any of these assays.

SMILES	HDAC3 inhib	AHR act	CTSL1 counter	SENP1 FRET inh	M18AAP inhibitor	FXN GAA850 act	AHR act confirm	PXR counter
COc1ccc(Cl)cc1C(=O)Nc1ccc2c(c1)OCO2	-2	92*	-1	1	-4	3	105*	81*
O=C(/C=C/c1ccc(-c2cccc([N+](=O)[O-])c2)o1)N1CCOCC1	3	39	11	3	3	4	nt	nt
COc1ccc(Cl)c(NC(=O)C/C(C)=N/NC(=O)CCc2ccccc2)c1	11	13	-1	0	0	2	nt	nt
COc1ccc(NC(=O)c2cc(=O)[nH]c3ccccc23)cc1	-1	100*	6	0	-5	1	108*	20*
O=C(N/N=C/C=C\c1ccccc1[N+](=O)[O-])c1cccnc1	13	20	0	0	1	1	nt	nt
Fc1ccccc1/C=C/c1ccc2ccccc2n1	6	89*	2	-1	-2	-3	74*	7
COc1ccc2cc(-c3cc(C(=O)O)c4ccccc4n3)ccc2c1	-17	-14	3	-2	-1	-4	nt	nt
CCN(/N=C/C=C/c1ccccc1)c1cc(=O)n(C)c(=O)[nH]1	-8	132*	5	-34	5	1	33	8
Cc1ccsc1C1NC(=O)c2c(sc3c2CCN(C)C3)N1 (centres undefined)	-31	92*	-2	-30	4	-1	54*	17*
COc1ccc(/C=N/n2c(=S)n(C)c3ccccc32)cc1OC	?	7	7	-2	3	0	nt	nt
CC(C)c1ccc(C(=O)N(c2ccccn2)C(C)c2ccco2)cc1 (centres undefined)	-3	2	2	2	-2	5	nt	nt
O=C1/C(=C/c2ccc(O)c(O)c2)Oc2cc(O)ccc21	11	0	6	-20	nt	4	nt	nt
COCCn1c(SCC(=O)Nc2cccc(NC(C)=O)c2)nc2c([nH]c3ccccc32)c1=O	-5	108*	1	-1	-6	-3	91*	39*
Cn1c(N)c(N=Cc2ccccc2)c(=O)n(C)c1=O	nt	nt	nt	-35	nt	-1	nt	nt
Cc1ccc(-c2[nH]c(-c3ccccc3)nc2SCC(=O)NCC2CCCO2)cc1 (centres undefined)	-1	93*	-2	2	-4	-1	91*	110*
O=C(Nc1ccccc1OC(=O)c1ccc(Cl)cc1)c1ccc(Cl)cc1	10	79*	-2	5	2	4	83*	nt
O=C(NC(=S)NCc1ccccc1)c1ccc2c(c1)OCO2	0	84*	0	2	1	3	61*	19*
Cc1cc(C)c(S(=O)(=O)N2CCN(C(=O)c3ccc(-n4nc(C)c(Cl)c4C)cc3)CC2)c(C)c1	nt	nt	nt	-2	nt	0	nt	nt
Cc1cc(NCCCn2ccnc2)n2nc(-c3ccc(Cl)cc3)cc2n1	5	134*	8	-101	0	6	110*	18*
Cc1ccc(S(=O)(=O)Nc2ccc3c(c2)n(C)c(=O)n3C)cc1	-6	26	-2	-1	1	4	nt	nt
Cc1ccc(N=Cc2c(O)[nH]c3ccccc23)c([N+](=O)[O-])c1	3	7	3	2	-15	6	nt	nt
COc1ccc(Nc2nc(N)nc(CSc3nnc(N)s3)n2)cc1	-2	112*	5	2	0	4	110*	15*
Cc1cc2c(NC(=O)CCCC(=O)O)cccc2nn1	1	-1	0	1	3	0	nt	nt
Cc1cc(S(=O)(=O)Nc2ccc3cn[nH]c3c2)c(C)cc1Cl	1	14	7	0	2	-1	nt	nt
O=C(NCc1ccccn1)c1ccc2ccccc2n1	1	91*	-2	2	2	1	86*	16*
SMILES	HDAC3 inhib	AHR act	CTSL1 counter	SENP1 FRET inh	M18AAP inhibitor	FXN GAA850 act	AHR act confirm	PXR counter
CCc1noc(N)c1C(=O)Nc1ccc(F)c(Cl)c1	-1	80*	-1	-10	-3	2	109*	12*
Cc1ccc(S(=O)(=O)NCc2ccccc2NS(=O)(=O)c2ccc(C)cc2)cc1	nt	nt	nt	4	nt	nt	nt	nt
CCOc1ccc(NC(=O)c2cnc3scc(C)n3c2=O)cc1	-12	90*	-3	-1	-1	1	129*	22*
CC(C)=C1CCC(C)CC1=NNC(N)=S (centres undefined)	nt	nt	nt	-2	nt	-1	nt	nt
CCN(/N=C/c1ccc(Cl)cc1)c1cc(=O)n(C)c(=O)[nH]1	4	121*	7	-15	6	1	71*	nt
Cc1ccc2nc(SCC(=O)Nc3c(F)cccc3F)[nH]c2c1	-9	26	0	0	1	2	nt	nt
O=C(Cn1nnc(-c2ccc(F)cc2)n1)Nc1cccc(S(=O)(=O)N2CCCC2)c1	1	3	nt	-1	nt	0	nt	nt
CSc1ccc(/C=C(\C(=O)O)c2ccc(S(=O)(=O)N3CCCC3)s2)cc1	4	0	nt	-45	nt	3	nt	nt
Cc1ccc2cc3c(NC(=O)CC(C)C)nn(C)c3nc2c1	-4	103*	2	-18	7	-3	72*	nt
CC(CC(=O)Nc1ccc2c(c1)c(=O)n(C)n2Cc1ccc(Cl)cc1)C(F)(F)F (centres undefined)	nt	nt	nt	5	nt	2	nt	nt
COc1ccc(N=CC2=C(O)CC(c3ccccc3)CC2=O)c(OC)c1 (centres undefined)	17	116*	1	-67	2	-2	104*	21*
CCOc1ccc(N(CC(=O)N/N=C/c2cccnc2)S(C)(=O)=O)cc1	-1	-4	-7	1	3	0	nt	nt
CC(=O)OCc1c(C(F)(F)F)nn(C)c1Oc1ccccc1	2	-2	1	-1	2	1	nt	nt
O=C1CC(c2ccccc2)CC(O)=C1C=Nc1ccc(O)cc1 (centres undefined)	?	83*	-1	-5	8	0	67*	14*
COc1cc2c(cc1O)CC[n+]1cc3c(OC)c(OC)ccc3cc1-2	6	9	2	-16	6	1	nt	nt
CCC(Oc1ccccc1OC)C(=O)Nc1ccc2c(c1)OCO2 (centres undefined)	-2	115*	1	0	-5	-2	115*	56*
Nn1c(C2CCCCC2)nc2ccccc2c1=O	5	0	-3	-1	5	-2	nt	nt
CCC(C)Sc1nc2c([nH]c3ccccc32)c(=O)n1C (centres undefined)	15	87*	3	3	-3	4	88*	52*

Bioassay records deposited in PubChem BioAssay by several laboratories.
